Key:
[1] = target: T1, Estrogen receptor (Homo sapiens, UniProt P03372)
T1 sequence (P03372 whole entry): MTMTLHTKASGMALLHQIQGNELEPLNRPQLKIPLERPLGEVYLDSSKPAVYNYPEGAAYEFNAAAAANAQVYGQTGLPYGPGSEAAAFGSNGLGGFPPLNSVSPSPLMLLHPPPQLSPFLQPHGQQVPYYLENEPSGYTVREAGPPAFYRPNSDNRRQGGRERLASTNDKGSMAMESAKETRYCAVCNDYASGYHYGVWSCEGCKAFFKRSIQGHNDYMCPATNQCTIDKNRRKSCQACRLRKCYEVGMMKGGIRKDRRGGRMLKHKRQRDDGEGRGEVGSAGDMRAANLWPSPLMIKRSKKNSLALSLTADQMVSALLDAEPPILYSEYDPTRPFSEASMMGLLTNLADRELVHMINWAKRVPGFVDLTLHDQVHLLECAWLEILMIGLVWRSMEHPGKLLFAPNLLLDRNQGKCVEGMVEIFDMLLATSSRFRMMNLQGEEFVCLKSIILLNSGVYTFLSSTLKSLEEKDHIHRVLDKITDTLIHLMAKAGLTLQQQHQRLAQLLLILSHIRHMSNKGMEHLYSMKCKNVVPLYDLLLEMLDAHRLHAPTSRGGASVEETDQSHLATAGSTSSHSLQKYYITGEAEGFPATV

[2] = target: T2, Estrogen receptor beta (Homo sapiens, UniProt Q92731)
T2 sequence (Q92731 whole entry): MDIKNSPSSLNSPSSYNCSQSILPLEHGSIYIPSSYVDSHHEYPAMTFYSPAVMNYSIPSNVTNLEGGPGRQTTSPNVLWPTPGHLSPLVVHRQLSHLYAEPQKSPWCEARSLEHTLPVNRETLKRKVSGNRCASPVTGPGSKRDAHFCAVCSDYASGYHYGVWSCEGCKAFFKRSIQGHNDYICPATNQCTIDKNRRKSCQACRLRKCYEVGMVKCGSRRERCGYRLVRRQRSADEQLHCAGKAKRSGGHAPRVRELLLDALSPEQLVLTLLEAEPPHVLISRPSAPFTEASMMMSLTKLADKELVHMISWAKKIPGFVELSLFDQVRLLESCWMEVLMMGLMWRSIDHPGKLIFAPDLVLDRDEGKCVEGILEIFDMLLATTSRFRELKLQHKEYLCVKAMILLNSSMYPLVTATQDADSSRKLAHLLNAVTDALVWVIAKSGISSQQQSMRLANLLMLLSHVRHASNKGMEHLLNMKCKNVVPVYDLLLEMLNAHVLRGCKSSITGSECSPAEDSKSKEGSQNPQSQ

[3] = species on record: Rattus norvegicus; assay: (§1) Bioavailability in rat (Sprague-Dawley) (female); assay type: ADME, organism-based; conditions: in vivo
Outline: (§2)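 Female Sprague–Dawley rats were dosed intravenously at 1 mpk (n = 2) and orally at 2 mpk (n = 3) for pharmacokinetic evaluation.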

[4] = species on record: Rattus norvegicus; assay: (§3) Half life period in female Sprague-Dawley rats; assay type: ADME, organism-based; conditions: in vivo
Outline: as §2

[5] = species on record: Rattus norvegicus; assay: (§4) Plasma clearance of the compound in female Sprague-Dawley rats; assay type: ADME, organism-based; conditions: in vivo
Outline: as §2

[6] = target: T3, Estrogen receptor (Rattus norvegicus) (UniProt P06211+Q62986); conditions: at 1 mg/kg
[7] = target: T2, Estrogen receptor beta; assay: Potency in cellular transactivation assay utilizing HEK293 cells stably co-transfected with human estrogen receptor beta and the alkaline phosphatase reporter gene; assay type: functional, cell-based
[8] = target: T1, Estrogen receptor; assay: Potency in cellular transactivation assay utilizing HEK293 cells stably co-transfected with human estrogen receptor alpha and the alkaline phosphatase reporter gene.; assay type: functional, cell-based
[9] = target: T3, Estrogen receptor (Rattus norvegicus); conditions: at 1 mg/kg; remark: listed apart in the source
[10] = target: T3, Estrogen receptor (Rattus norvegicus); conditions: at 1 mg/kg; remark: listed apart in the source
[11] = as §1; assay type: ADME, organism-based; conditions: female, Sprague-Dawley, in vivo
Outline: as §2

[12] = target: T3, Estrogen receptor (Rattus norvegicus); conditions: at 1 mg/kg; remark: listed apart in the source
[13] = as §3; assay type: ADME, organism-based; conditions: female, Sprague-Dawley, rat, in vivo
Outline: as §2

[14] = as §4; assay type: ADME, organism-based; conditions: female, Sprague-Dawley, rat, plasma
Outline: as §2

[15] = target: T2, Estrogen receptor beta; assay: Agonist effect in transcriptional activation in HEK293 cells expressing human estrogen receptor beta; NA= not active; assay type: functional, cell-based
[16] = target: T1, Estrogen receptor; assay: Agonist effect in transcriptional activation in HEK293 cells expressing human estrogen receptor alpha; NA= not active; assay type: functional, cell-based

IC50 [1] [nM]	IC50 [2] [nM]	Antagonism [6] [%]	IC50 [7] [nM]	IC50 [8] [nM]	Estrogenic effect [9] [%]	Structure (SMILES)	other results
34.9	595					Cc1cc2c(cc1O)O[C@H](c1ccc(OCCN3CCCCC3)cc1)[C@H](c1ccc(O)cc1)S2	
5.3	343	-4	690	22.6	12	Cc1cc(O)cc2c1O[C@H](c1ccc(OCCN3CCCCC3)cc1)[C@H](c1ccc(O)cc1)S2	
1	18					Oc1ccc([C@H]2Sc3c(ccc(O)c3F)O[C@H]2c2ccc(OCCN3CCCCC3)cc2)cc1	Estrogenic effect [10]: 1%; bioavailability [11]: 37%; Antagonism [12]: 100%; half-life [13]: 186 min; clearance [14]: 18 mL/min/kg
2	46.2		200	5.5		Cc1cc(O)cc2c1S[C@@H](c1ccc(O)cc1)[C@@H](c1ccc(OCCN3CCCCC3)cc1)O2	bioavailability [11]: 6%; half-life [13]: 162 min; clearance [14]: 51 mL/min/kg
5.4	73	36	2370	14.8	38	Oc1ccc([C@@H]2Sc3cc(O)c(Cl)cc3O[C@@H]2c2ccc(OCCN3CCCCC3)cc2)cc1	
0.51	8	68	121	3.4	12	Oc1ccc([C@@H]2Sc3c(Cl)cc(O)cc3O[C@@H]2c2ccc(OCCN3CCCCC3)cc2)cc1	
		77			5	Oc1ccc([C@@H]2Sc3cc(O)ccc3O[C@@H]2c2ccc(OCCN3CCCCC3)cc2)cc1 (stereo in doubt; 11) [listing 2 of 2 here]	
1.2	54	29	68.3	9.3	27	Cc1c(O)ccc2c1O[C@H](c1ccc(OCCN3CCCCC3)cc1)[C@H](c1ccc(O)cc1)S2	
0.5	13	89	516	6.1	-2	Oc1ccc([C@@H]2Sc3c(F)cc(O)cc3O[C@@H]2c2ccc(OCCN3CCCCC3)cc2)cc1	bioavailability [11]: 4.4%; half-life [13]: 354 min; clearance [14]: 41 mL/min/kg
5.3	105		1010	25.4		Oc1ccc([C@@H]2Sc3cc(O)cc(Cl)c3O[C@@H]2c2ccc(OCCN3CCCCC3)cc2)cc1	
25	788	64			7	Oc1ccc([C@@H]2Sc3c(O)cc(O)cc3O[C@@H]2c2ccc(OCCN3CCCCC3)cc2)cc1	
13.5	413	53			13	Oc1ccc([C@@H]2Sc3cc(O)c(F)cc3O[C@@H]2c2ccc(OCCN3CCCCC3)cc2)cc1	
1.8	44.4	67	239	5	1	Oc1ccc([C@@H]2Sc3ccc(O)cc3O[C@@H]2c2ccc(OCCN3CCCCC3)cc2)cc1	bioavailability [11]: 0%; half-life [13]: 132 min; clearance [14]: 154 mL/min/kg
0.8	13.2	76	177	2.5	7	Oc1ccc([C@@H]2Sc3c(ccc(O)c3F)O[C@@H]2c2ccc(OCCN3CCCCC3)cc2)cc1	bioavailability [11]: 22%; half-life [13]: 144 min; clearance [14]: 16 mL/min/kg
23.1	520		3020	61		Oc1ccc([C@@H]2Sc3cc(Cl)c(O)cc3O[C@@H]2c2ccc(OCCN3CCCCC3)cc2)cc1	
3.8	66.6	9.5	1550	94	5	Oc1ccc2c(c1)SC(c1ccc(F)cc1)C(c1ccc(OCCN3CCCCC3)cc1)O2 (stereo unspecified)	

Second part, the compound before the results:

Structure (SMILES)	IC50 [1] [nM]	IC50 [2] [nM]	Antagonism [6] [%]	IC50 [7] [nM]	IC50 [8] [nM]	Estrogenic effect [9] [%]	other results
Oc1ccc2c(c1)SC(c1ccccc1)C(c1ccc(OCCN3CCCCC3)cc1)O2 (stereo unspecified)	11.9	300					
Oc1ccc([C@@H]2Sc3cc(O)ccc3O[C@@H]2c2ccc(OCCN3CCCCC3)cc2)cc1 (stereo in doubt; 11L) [listing 1 of 2 here]							F [3]: 10%; T1/2 [4]: 1.6 h; CL [5]: 31 mL/min/kg
CCc1c(O)ccc2c1O[C@H](c1ccc(OCCN3CCCCC3)cc1)[C@H](c1ccc(O)cc1)S2	4.7	25					
Oc1ccc([C@@H]2Sc3cc(O)ccc3O[C@@H]2c2ccc(OCCN3CCCCC3)cc2)cc1 (stereo in doubt; 11) [listing 1 of 2 here]							F [3]: 31%; T1/2 [4]: 3.8 h; CL [5]: 5 mL/min/kg
Oc1ccc([C@@H]2Sc3c(ccc(O)c3Cl)O[C@@H]2c2ccc(OCCN3CCCCC3)cc2)cc1	2.4	14	67	64	1	27	
Oc1cccc([C@H]2Sc3cc(O)ccc3O[C@H]2c2ccc(OCCN3CCCC3)cc2)c1	0.9	37	77	40.1	1.7	22	
Oc1ccc([C@@H]2Sc3cc(O)ccc3O[C@@H]2c2ccc(OCCN3CCCCC3)cc2)cc1 (stereo in doubt; 11L) [listing 2 of 2 here]							Estrogenic effect [10]: 1%; Antagonism [12]: 16%
CN(C)CCOc1ccc([C@@H]2Oc3ccc(O)cc3S[C@@H]2c2cccc(O)c2)cc1	1.4	129	34	7.3	2.3	69	
Oc1cccc(C2Sc3cc(O)ccc3OC2c2ccc(OCCN3CCCCC3)cc2)c1 (stereo unspecified)	3	250	90	245	3.6	16	
Oc1cccc([C@H]2Sc3cc(O)ccc3O[C@H]2c2ccc(OCCNC3CCCCCC3)cc2)c1	1.2	103	57	67	3.5	22	
COc1ccc(C2Sc3cc(O)ccc3OC2c2ccc(OCCN3CCCCC3)cc2)cc1 (stereo unspecified)	41.1	792		> 1000	274		
CC1CCN(CCOc2ccc([C@@H]3Oc4ccc(O)cc4S[C@@H]3c3cccc(O)c3)cc2)CC1	0.8	109	59	132	4	29	
Oc1ccc2c(c1)S[C@@H](c1ccccc1O)[C@@H](c1ccc(OCCN3CCCCC3)cc1)O2	1.3	1.1					
CC1CCCC(C)N1CCOc1ccc([C@@H]2Oc3ccc(O)cc3S[C@@H]2c2cccc(O)c2)cc1 (stereo partly specified)	3.4	350	43			30	IC50 [15]: Not Active; IC50 [16]: Not Active
Oc1ccc([C@H]2Sc3cc(O)ccc3O[C@H]2c2ccc(OCCN3CCCCC3)cc2)cc1							Estrogenic effect [10]: 9%; bioavailability [11]: 62%; half-life [13]: 204 min; clearance [14]: 10 mL/min/kg
CCc1cc(O)cc2c1S[C@@H](c1ccc(O)cc1)[C@@H](c1ccc(OCCN3CCCCC3)cc1)O2	53.3	185		1460	342		
Oc1cccc([C@H]2Sc3cc(O)ccc3O[C@H]2c2ccc(OCCN3CCOCC3)cc2)c1	3.8	318	54	65.3	4.7	29	
Oc1cccc([C@H]2Sc3cc(O)ccc3O[C@H]2c2ccc(OCCN3CCCCC3)cc2)c1	4.1	115	78	157	5.4	12	

Source: ChEMBL document CHEMBL1146754, “Estrogen receptor ligands. Part 4: The SAR of the syn-dihydrobenzoxathiin SERAMs” (Bioorg Med Chem Lett, 2004)
